Consider nine molecules from paper PMC4251658 (Biochemistry, 2012).

In general, pKa refers to the pH at which an ionisable group is half protonated. Broadly, the stoichiometry N is the number of molecules, sites or subunits per partner or assembly.

Data set [1] addresses T1, PCP hydroxylase (Sphingobium chlorophenolicum, UniProt P42535).
T1 sequence (P42535 1-538): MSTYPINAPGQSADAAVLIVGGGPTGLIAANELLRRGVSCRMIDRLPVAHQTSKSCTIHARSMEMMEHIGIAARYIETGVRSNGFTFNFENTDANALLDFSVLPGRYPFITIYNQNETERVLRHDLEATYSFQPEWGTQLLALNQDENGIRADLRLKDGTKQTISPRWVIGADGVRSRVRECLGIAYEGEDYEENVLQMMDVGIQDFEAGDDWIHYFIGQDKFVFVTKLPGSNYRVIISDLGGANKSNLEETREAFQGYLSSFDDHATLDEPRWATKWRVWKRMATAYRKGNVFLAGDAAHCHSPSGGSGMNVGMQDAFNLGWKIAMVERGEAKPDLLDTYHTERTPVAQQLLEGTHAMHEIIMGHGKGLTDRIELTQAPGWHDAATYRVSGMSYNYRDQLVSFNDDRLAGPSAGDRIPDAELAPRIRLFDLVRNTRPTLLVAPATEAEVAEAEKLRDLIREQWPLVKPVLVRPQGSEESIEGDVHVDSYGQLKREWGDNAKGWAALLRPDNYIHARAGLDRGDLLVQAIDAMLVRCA
Nature of the data set: Spectroscopic assays of enzyme activity, steady-state kinetic parameters. The format is biochemical. Particulars: 160 μM NADPH; for kcat for hydroxylation reaction: in the presence of 6 mM β-ME, ambient O2 (apparent).

Data set [2] has as its target T1, PCP hydroxylase. Nature of the data set: HPLC analysis of the products formed by PCP hydroxylase. Particulars: for TCHQ, reaction components after 1 min incubation at room temperature / THTH, reaction components after 1 min incubation at room temperature / PCP, reaction components after 1 min incubation at room temperature / TCP, reaction components after 1 min incubation at room temperature: reactant 100 μM, PCP hydroxylase 10 μM, NADPH 300 μM. The format is biochemical. In a few lines:
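His6-tagged enzyme expressed in E. coli M15(pReP4). Substrate (100 μM) in 50 mM potassium phosphate pH 7.5 with 25 μM ascorbate, plus 6 mM β-ME where included to trap TCBQ as THTH. Enzyme (10 μM) and NADPH (300 μM) added as indicated, 1 min at room temperature. Quenched into ethyl acetate with p-nitrophenol internal standard, dried, redissolved in TFA/acetonitrile; HPLC detection at 295, 310 and 350 nm.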

Data set [3] has as its target T1, PCP hydroxylase. Kind of data set: Determination of dissociation constants by absorbance spectroscopy. In kind it is binding. The following applies: titration at constant enzyme concentration.
Data set [4] addresses T1, PCP hydroxylase. Kind of data set: Hydrogen peroxide assay. The following applies: 100 μM substrate, 160 μM NADPH. In kind it is biochemical. In a few lines:
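Reaction samples or H2O2 standards were added to freshly prepared reagent (250 μM Fe(II) ammonium sulfate, 25 mM H2SO4, 100 μM xylenol orange, 100 mM sorbitol) and incubated 30–45 min at room temperature. A560 was read against a prior standard curve. Reactions contained substrate or effector (100 μM) and NADPH (160 μM), run in triplicate; average rates came from at least three separate experiments.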

Data set [5] addresses T1, PCP hydroxylase. The format is biochemical. The following applies: 100 μM substrate, 160 μM NADPH.
In data set [6] the test system is PCP hydroxylase. The following applies: cited from earlier work.
For data set [7] the following is noted: phenolic proton, in solution; cited from earlier work.
The data set “SEC” deals with the molecule itself. Nature of the data set: SEC. In general terms: SEC sorts molecules by how far they enter the pores of the column.
Setting [8] is: in the presence of 5 mM ascorbate.

“And” between values parts separate entries of the source, which are not always exact repeats. Equal entries are not always repeated. Where two headings read alike, the source gives them in different places. Marks after values point to notes of the source that are not given here. Some results are limits rather than exact numbers.

For the molecule `Oc1c(Cl)c(Cl)c(O)c(Cl)c1Cl` [TCHQ, tetrachlorohydroquinone], on PCP hydroxylase [1] (6 mM β-ME), the “concentration above which substrate inhibition is seen” value is over 40 µM. The “kcat for hydroxylation reaction” value at PCP hydroxylase [1] is reported as > 0.015^a,b s^−1. Further, the “conversion to THTH” value on PCP hydroxylase [2] (incubation with the enzyme in the presence of NADPH and β-ME for one minute) was determined as 23%. For the same molecule, on PCP hydroxylase [2] (β-ME 6, 25 μM ascorbate), the “TCHQ, reaction components after 1 min incubation at room temperature” value (“TCHQ, reaction components” below) worked out at 77 ± 2 and the “THTH, reaction components after 1 min incubation at room temperature” value (shortened to “THTH, reaction components”) is given as 23 ± 2. For the same molecule, the “Dissociation constants (in words)” value at PCP hydroxylase [3] was “low micromolar range”. This molecule also displayed an H2O2 appearance on PCP hydroxylase [4] of 0.035 ± 0.005 s⁻¹. On PCP hydroxylase [5] (in the presence of 6 mM β-ME), the NADPH /product is 6.3^c, the NADPH disappearance is recorded as 0.030 ± 0.003^c s^−1 and the Product appearance is recorded as 0.0048 ± 0.0004^c s^−1.
As to `Oc1ccc(Cl)c(Cl)c1` [3,4-DCP], on PCP hydroxylase [5], the NADPH disappearance was found to be 0.0045 ± 0.0010 s⁻¹, the Product appearance result was “none” and the “extent of uncoupling (in words)” value is recorded as “complete uncoupling”.
Regarding `Oc1cc(Cl)cc(Cl)c1` [3,5-DCP, 3,5-dichlorophenol], the H2O2 appearance on PCP hydroxylase [4] was 0.0029 ± 0.0006 s⁻¹. At PCP hydroxylase [5], the NADPH disappearance amounted to 0.0079 ± 0.0016 s⁻¹, the Product appearance result was “none” and the “extent of uncoupling (in words)” value is “complete uncoupling”.
For the molecule `Oc1cc(Cl)c(Cl)c(Cl)c1` [3,4,5-triCP, 3,4,5-trichlorophenol], at PCP hydroxylase [5], the NADPH disappearance came to 0.012 ± 0.001 s⁻¹, the Product appearance entry was “none” and the “extent of uncoupling (in words)” value is given as “complete uncoupling”.
In the case of `Oc1c(Cl)cccc1Cl` [2,6-DCP, 2,6-dichlorophenol], at PCP hydroxylase [4], the H2O2 appearance stood at 0.0011 ± 0.0002 s⁻¹. Moreover, at PCP hydroxylase [5], the NADPH /product came to 0.9, the NADPH disappearance is 0.051 ± 0.004 s⁻¹, the Product appearance was 0.060 ± 0.002 s⁻¹ and the “extent of uncoupling (in words)” value was “no uncoupling”.
As for `Oc1c(Cl)cc(Cl)cc1Cl` [2,4,6-triCP, 2,4,6-trichlorophenol], the H2O2 appearance at PCP hydroxylase [4] was found to be 0.0012 ± 0.0002 s⁻¹. For the same molecule, at PCP hydroxylase [5] (setting [8]), the NADPH /product was 1.5^b, the NADPH disappearance is 0.0048 ± 0.003^b s^−1 and the Product appearance is listed as 0.0033 ± 0.0002^b s^−1.
Consider `Oc1c(Cl)c(Cl)c(Cl)c(Cl)c1Cl` [PCP, pentachlorophenol], for which the “kcat for hydroxylation reaction” value at PCP hydroxylase [1] is 0.024 s^−1 and 0.024 ± 0.002^a,b s^−1. On PCP hydroxylase [2] (no β-ME, 25 μM ascorbate), the “PCP, reaction components after 1 min incubation at room temperature” value is 75 ± 1 and the “TCHQ, reaction components” value came to 18 ± 1. On PCP hydroxylase [2] (β-ME 6, 25 μM ascorbate), the “PCP, reaction components after 1 min incubation at room temperature” value is listed as 70 ± 2 and the “THTH, reaction components” value amounted to 28 ± 2. Also, in the data set on PCP hydroxylase [6], the “NADPH consumed for each PCP consumed” value is 2 equivalents and the “O2 consumed for each PCP consumed” value is given as 1.4 equivalents. For the same molecule, in data set [7], the pKa is given as 4.5. The molecule further registered an H2O2 appearance at PCP hydroxylase [4] of 0.0070 ± 0.0009 s⁻¹. Also, on PCP hydroxylase [5] (setting [8]), the NADPH /product was 1.3^b, the NADPH disappearance was 0.025 ± 0.001^b s^−1 and the Product appearance is 0.020 ± 0.003^b s^−1.
For `Oc1c(Cl)c(Cl)cc(Cl)c1Cl` [TCP, 2,3,5,6-tetrachlorophenol], the “Hill coefficient nH” value at PCP hydroxylase [1] was determined as 2. Further, on PCP hydroxylase [2] (no β-ME, 25 μM ascorbate), the “TCHQ, reaction components” value is recorded as 78 ± 11 and the “TCP, reaction components after 1 min incubation at room temperature” value was determined as 10 ± 1. For the same molecule, on PCP hydroxylase [2] (β-ME 6, 25 μM ascorbate), the “TCHQ, reaction components” value is on record as 75 ± 8; the “TCP, reaction components after 1 min incubation at room temperature” value turned out to be 10 ± 1; the “THTH, reaction components” value amounted to 9 ± 1. Besides, the “Dissociation constants (in words)” value at PCP hydroxylase [3] is “low micromolar range”. The molecule further returned an H2O2 appearance on PCP hydroxylase [4] of 0.0132 ± 0.008 s⁻¹. At PCP hydroxylase [5], the NADPH /product is 1.5, the NADPH disappearance was determined as 0.111 ± 0.018 s⁻¹ and the Product appearance turned out to be 0.076 ± 0.008 s⁻¹.

B1: His6-tagged PCP hydroxylase (pentachlorophenol hydroxylase, PcpB) (enzyme, Sphingobium chlorophenolicum, UniProt P42535 1-538, looked up)
chain: MSTYPINAPGQSADAAVLIVGGGPTGLIAANELLRRGVSCRMIDRLPVAHQTSKSCTIHARSMEMMEHIGIAARYIETGVRSNGFTFNFENTDANALLDFSVLPGRYPFITIYNQNETERVLRHDLEATYSFQPEWGTQLLALNQDENGIRADLRLKDGTKQTISPRWVIGADGVRSRVRECLGIAYEGEDYEENVLQMMDVGIQDFEAGDDWIHYFIGQDKFVFVTKLPGSNYRVIISDLGGANKSNLEETREAFQGYLSSFDDHATLDEPRWATKWRVWKRMATAYRKGNVFLAGDAAHCHSPSGGSGMNVGMQDAFNLGWKIAMVERGEAKPDLLDTYHTERTPVAQQLLEGTHAMHEIIMGHGKGLTDRIELTQAPGWHDAATYRVSGMSYNYRDQLVSFNDDRLAGPSAGDRIPDAELAPRIRLFDLVRNTRPTLLVAPATEAEVAEAEKLRDLIREQWPLVKPVLVRPQGSEESIEGDVHVDSYGQLKREWGDNAKGWAALLRPDNYIHARAGLDRGDLLVQAIDAMLVRCA
Regarding B1, the “stoichiometry N” value in “SEC” came out at 2.
